Results published in ChEMBL document CHEMBL1157543, “Synthesis and biological evaluation of polysulfated oligosaccharide glycosides as inhibitors of angiogenesis and tumor growth” (J Med Chem, 2010).
The source made the active and inactive calls. The rule behind the calls is not given here.

What was measured:
[1] = tested on: HUVEC; test: Cytotoxicity against HUVEC; type: cell-based; conditions: human
[2] = Toxicity in rat aortic endothelium assessed as microvessel sprouts at 10 and 50 uM after 6 or 7 days; type: tissue-based, Sprague-Dawley, Aorta; conditions: ex_vivo, 168 h
Outline: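 Aortic ring viability check: on day 6 or 7, compound or medium was withdrawn and complete medium with VEGF (typically 10 ng/mL) was added for up to 7 more days. New microvessel sprouting was taken as a sign of viable tissue.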

[3] = biological target: Fibroblast growth factor 1 (Homo sapiens, UniProt P05230); test: Binding affinity to FGF1 by surface plasmon-based solution affinity assay
Outline: (§1)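 Surface plasmon resonance solution affinity assay on heparin-coated CM4 chips. Buffer: HBS-EP (10 mM HEPES pH 7.4, 150 mM NaCl, 3.0 mM EDTA, 0.005% polysorbate 20). Kd is the mean of at least duplicate measurements ± SD.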

[4] = biological target: Fibroblast growth factor 2 (Homo sapiens, UniProt P09038); test: Binding affinity to FGF2 by surface plasmon-based solution affinity assay
Outline: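 Surface plasmon resonance solution affinity assay on heparin-coated CM4 chips. FGF-2 binding run in HBS-EP containing 300 mM NaCl. Kd is the mean of at least duplicate measurements ± SD.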

[5] = biological target: T1, Heparanase (Homo sapiens, UniProt Q9Y251); test: Inhibition of human recombinant heparanase
T1 sequence (Q9Y251 whole entry): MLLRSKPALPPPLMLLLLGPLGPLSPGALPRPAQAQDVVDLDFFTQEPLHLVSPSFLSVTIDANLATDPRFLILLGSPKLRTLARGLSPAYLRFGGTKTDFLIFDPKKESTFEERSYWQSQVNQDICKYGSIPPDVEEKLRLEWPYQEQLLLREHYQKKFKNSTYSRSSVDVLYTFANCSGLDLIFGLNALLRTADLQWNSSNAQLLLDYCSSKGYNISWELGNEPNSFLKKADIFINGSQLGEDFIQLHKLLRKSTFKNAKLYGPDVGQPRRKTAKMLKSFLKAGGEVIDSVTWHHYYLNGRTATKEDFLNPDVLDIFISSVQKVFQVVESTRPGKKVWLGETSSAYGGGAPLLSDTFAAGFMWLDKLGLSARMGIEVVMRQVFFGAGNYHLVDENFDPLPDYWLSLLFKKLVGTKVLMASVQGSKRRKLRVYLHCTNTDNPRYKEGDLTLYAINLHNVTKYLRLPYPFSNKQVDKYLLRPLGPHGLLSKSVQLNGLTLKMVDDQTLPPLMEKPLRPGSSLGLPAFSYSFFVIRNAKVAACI
Outline: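 Recombinant human heparanase assayed by ultrafiltration with 3H-labelled heparan sulfate as substrate (Km = 1.64 μM). Ki values with standard error were derived from inhibition response curves.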

[6] = tested on: Plasma; test: Anticoagulant activity in human plasma assessed as activated partial thromboplastin time; type: functional
Outline: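 Pooled normal human plasma spiked with compound in PBS at 0.1 mg/mL (methods give a 0–100 μg/mL range); APTT elevation measured. Normal range 26–36 s. Values are means of two determinations.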

[7] = tested on: Plasma; test: Anticoagulant activity in human plasma by heptest; type: functional
Outline: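 Heptest clot assay. Plasma (centrifuged 1800g, 10 min, used within 30 min) incubated with compound 2 min at 37 °C. Factor Xa added, 2 min at 37 °C, then clotting started with Recalmix; read on a ball coagulometer. Normal range 13–20 s; means of two determinations.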

[8] = biological target: T2, Vascular endothelial growth factor A, long form (Homo sapiens, UniProt P15692); test: Binding affinity to VEGF by surface plasmon-based solution affinity assay; outline: as §1
T2 sequence (P15692 whole entry): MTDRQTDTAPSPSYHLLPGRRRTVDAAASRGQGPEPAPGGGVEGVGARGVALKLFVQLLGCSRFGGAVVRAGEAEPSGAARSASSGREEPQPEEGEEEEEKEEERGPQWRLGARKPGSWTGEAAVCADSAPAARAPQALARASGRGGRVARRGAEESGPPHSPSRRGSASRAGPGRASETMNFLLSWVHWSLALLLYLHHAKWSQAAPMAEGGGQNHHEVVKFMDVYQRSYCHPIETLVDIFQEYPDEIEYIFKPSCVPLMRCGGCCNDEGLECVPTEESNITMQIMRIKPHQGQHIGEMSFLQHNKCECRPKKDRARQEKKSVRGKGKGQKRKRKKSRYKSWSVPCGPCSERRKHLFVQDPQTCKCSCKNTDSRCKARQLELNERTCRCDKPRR

[9] = tested on: HUVEC; test: Antiangiogenic activity against HUVEC assessed as inhibition of endothelial cell tube formation on ECM-derived protein matrix at 100 uM by phase contrast microscopy; type: functional, cell-based; conditions: Homo sapiens
Outline: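 HUVECs at passage 4–5 (70–80% confluent) suspended in EGM2 with all supplements except heparin at 4×10^5 cells/mL, mixed 1:1 with compound (final 10, 50, 100 μM), plated in triplicate on growth factor-reduced Matrigel. Incubated 18 h; tubes scored by phase-contrast microscopy. Untreated cells as control; one-way ANOVA with Dunnett's test.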

[10] = tested on: Aorta; test: Inhibition of angiogenesis in Sprague-Dawley rat aortic endothelium at 10 uM; type: functional, tissue-based
Outline: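 Sprague-Dawley rats (2–4 months old): bisected 1 mm thoracic aortic rings embedded in Matrigel in EBM-2 with 2% FCS, no heparin. Compound added in triplicate, medium replenished every 48 h. Microvessel sprouting scored semiquantitatively by two assessors up to day 8. One-way ANOVA with Dunnett's test.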

[11] = tested on: HUVEC; test: Inhibition of VEGF-induced HUVEC cell proliferation; type: functional, cell-based; conditions: Homo sapiens
Outline: (§2)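 HUVECs seeded at 1–3 × 10^3 per well in EGM with 2% FBS and gentamicin. Proliferation driven by VEGF, FGF-1 or FGF-2; compound added typically at seven concentrations (1–50 μM) in triplicate. After 70 h, MTS reagent added for 2 h and A490 read. IC50 obtained from blank-subtracted curves.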

[12] = tested on: HUVEC; test: Inhibition of FGF2-induced HUVEC cell proliferation; type: functional, cell-based; conditions: Homo sapiens; outline: as §2
[13] = tested on: HUVEC; test: Inhibition of FGF1-induced HUVEC cell proliferation; type: functional, cell-based; conditions: Homo sapiens; outline: as §2

Sequence of Fibroblast growth factor 1 (P05230 whole entry): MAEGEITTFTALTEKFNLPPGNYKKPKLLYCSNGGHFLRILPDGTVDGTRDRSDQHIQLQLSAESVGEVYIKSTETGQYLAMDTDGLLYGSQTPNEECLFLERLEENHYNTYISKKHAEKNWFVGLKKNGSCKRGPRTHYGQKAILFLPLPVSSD
Sequence of Fibroblast growth factor 2 (P09038 143-288 limits assumed): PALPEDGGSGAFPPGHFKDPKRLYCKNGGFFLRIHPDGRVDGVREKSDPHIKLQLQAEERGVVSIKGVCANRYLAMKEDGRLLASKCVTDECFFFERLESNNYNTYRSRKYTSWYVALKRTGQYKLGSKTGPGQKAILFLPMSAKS

Row | Molecule | LC50 [1] [nM] | Activity [2] | Kd [3] [nM] | Kd [4] [nM] | Ki [5] [nM] | Time [6] [s] | Activity [7] [s] | Kd [8] [nM] | inhibition [9] [%] | TIME [6] [h] | Activity [10] | Activity [11] | Activity [12] | Activity [13]
1 | O=S(=O)([O-])OC[C@H]1O[C@H](OCCCCCCCCn2cc(-c3ccccc3)nn2)[C@@H](O[C@H]2O[C@H](COS(=O)(=O)[O-])[C@@H](OS(=O)(=O)[O-])[C@H](O[C@H]3O[C@H](COS(=O)(=O)[O-])[C@@H](OS(=O)(=O)[O-])[C@H](O[C@H]4O[C@H](COS(=O)(=O)[O-])[C@@H](OS(=O)(=O)[O-])[C@H](OS(=O)(=O)[O-])[C@@H]4OS(=O)(=O)[O-])[C@@H]3OS(=O)(=O)[O-])[C@@H]2OS(=O)(=O)[O-])[C@@H](OS(=O)(=O)[O-])[C@@H]1OS(=O)(=O)[O-].[Na+].[Na+].[Na+].[Na+].[Na+].[Na+].[Na+].[Na+].[Na+].[Na+].[Na+].[Na+].[Na+] | > 100000 | Toxic | 0.28 | 140 | 310 | 53 | 24.4 | 10.4 |  |  |  |  |  | 
2 | MUPARFOSTAT SODIUM [listing 1 of 2 here] | > 100000 | Toxic |  |  |  |  |  |  |  |  |  |  |  | 
3 | MUPARFOSTAT SODIUM [listing 2 of 2 here] |  |  |  |  |  |  | > 500 |  | 58 | > 0.139 |  |  |  | 
4 | O=S(=O)([O-])OC[C@H]1O[C@H](OCCCCCCCCn2cc(-c3cccc4ccccc34)nn2)[C@@H](O[C@H]2O[C@H](COS(=O)(=O)[O-])[C@@H](OS(=O)(=O)[O-])[C@H](O[C@H]3O[C@H](COS(=O)(=O)[O-])[C@@H](OS(=O)(=O)[O-])[C@H](O[C@H]4O[C@H](COS(=O)(=O)[O-])[C@@H](OS(=O)(=O)[O-])[C@H](OS(=O)(=O)[O-])[C@@H]4OS(=O)(=O)[O-])[C@@H]3OS(=O)(=O)[O-])[C@@H]2OS(=O)(=O)[O-])[C@@H](OS(=O)(=O)[O-])[C@@H]1OS(=O)(=O)[O-].[Na+].[Na+].[Na+].[Na+].[Na+].[Na+].[Na+].[Na+].[Na+].[Na+].[Na+].[Na+].[Na+] | > 100000 |  | 0.19 | 110 | 270 | 59.5 | 28.8 | 7.1 |  |  |  |  |  | 
5 | O=S(=O)([O-])OC[C@H]1O[C@H](OCCCCCCCCn2cc(-c3ccccc3)nn2)[C@@H](O[C@H]2O[C@H](COS(=O)(=O)[O-])[C@@H](OS(=O)(=O)[O-])[C@H](O[C@H]3O[C@H](COS(=O)(=O)[O-])[C@@H](OS(=O)(=O)[O-])[C@H](O[C@H]4O[C@H](COS(=O)(=O)[O-])[C@@H](OS(=O)(=O)[O-])[C@H](O[C@H]5O[C@H](COS(=O)(=O)[O-])[C@@H](OS(=O)(=O)[O-])[C@H](OS(=O)(=O)[O-])[C@@H]5OS(=O)(=O)[O-])[C@@H]4OS(=O)(=O)[O-])[C@@H]3OS(=O)(=O)[O-])[C@@H]2OS(=O)(=O)[O-])[C@@H](OS(=O)(=O)[O-])[C@@H]1OS(=O)(=O)[O-].[Na+].[Na+].[Na+].[Na+].[Na+].[Na+].[Na+].[Na+].[Na+].[Na+].[Na+].[Na+].[Na+].[Na+].[Na+].[Na+] | > 100000 |  | 0.16 | 43 | 420 | 96.9 | 38.4 | 0.62 |  |  |  |  |  | 
6 | O=S(=O)([O-])OC[C@H]1O[C@H](OCCCCCCCCn2cc(-c3cccc4ccccc34)nn2)[C@@H](O[C@H]2O[C@H](COS(=O)(=O)[O-])[C@@H](OS(=O)(=O)[O-])[C@H](O[C@H]3O[C@H](COS(=O)(=O)[O-])[C@@H](OS(=O)(=O)[O-])[C@H](O[C@H]4O[C@H](COS(=O)(=O)[O-])[C@@H](OS(=O)(=O)[O-])[C@H](O[C@H]5O[C@H](COS(=O)(=O)[O-])[C@@H](OS(=O)(=O)[O-])[C@H](OS(=O)(=O)[O-])[C@@H]5OS(=O)(=O)[O-])[C@@H]4OS(=O)(=O)[O-])[C@@H]3OS(=O)(=O)[O-])[C@@H]2OS(=O)(=O)[O-])[C@@H](OS(=O)(=O)[O-])[C@@H]1OS(=O)(=O)[O-].[Na+].[Na+].[Na+].[Na+].[Na+].[Na+].[Na+].[Na+].[Na+].[Na+].[Na+].[Na+].[Na+].[Na+].[Na+].[Na+] | > 100000 |  | 0.12 | 35 | 360 | 89 | 20 | 0.7 |  |  |  |  |  | 
7 | O=S(=O)([O-])OC[C@H]1O[C@H](OCc2ccccc2)[C@@H](O[C@H]2O[C@H](COS(=O)(=O)[O-])[C@@H](OS(=O)(=O)[O-])[C@H](O[C@H]3O[C@H](COS(=O)(=O)[O-])[C@@H](OS(=O)(=O)[O-])[C@H](O[C@H]4O[C@H](COS(=O)(=O)[O-])[C@@H](OS(=O)(=O)[O-])[C@H](O[C@H]5O[C@H](COS(=O)(=O)[O-])[C@@H](OS(=O)(=O)[O-])[C@H](OS(=O)(=O)[O-])[C@@H]5OS(=O)(=O)[O-])[C@@H]4OS(=O)(=O)[O-])[C@@H]3OS(=O)(=O)[O-])[C@@H]2OS(=O)(=O)[O-])[C@@H](OS(=O)(=O)[O-])[C@@H]1OS(=O)(=O)[O-].[Na+].[Na+].[Na+].[Na+].[Na+].[Na+].[Na+].[Na+].[Na+].[Na+].[Na+].[Na+].[Na+].[Na+].[Na+].[Na+] | > 100000 | Toxic | 0.16 | 95 | 370 | >500 | >500 | 1.8 |  |  | Active |  |  | 
8 | O=S(=O)([O-])OC[C@H]1O[C@H](OCc2ccccc2)[C@@H](O[C@H]2O[C@H](COS(=O)(=O)[O-])[C@@H](OS(=O)(=O)[O-])[C@H](O[C@H]3O[C@H](COS(=O)(=O)[O-])[C@@H](OS(=O)(=O)[O-])[C@H](O[C@H]4O[C@H](COS(=O)(=O)[O-])[C@@H](OS(=O)(=O)[O-])[C@H](OS(=O)(=O)[O-])[C@@H]4OS(=O)(=O)[O-])[C@@H]3OS(=O)(=O)[O-])[C@@H]2OS(=O)(=O)[O-])[C@@H](OS(=O)(=O)[O-])[C@@H]1OS(=O)(=O)[O-].[Na+].[Na+].[Na+].[Na+].[Na+].[Na+].[Na+].[Na+].[Na+].[Na+].[Na+].[Na+].[Na+] | > 100000 | Toxic | 0.24 | 129 | 280 | 417.9 | 281.1 | 21 |  |  | Active | Active | Active | Active
